Results reported in ChEMBL document CHEMBL3421570, “Combinatorial Libraries As a Tool for the Discovery of Novel, Broad-Spectrum Antibacterial Agents Targeting the ESKAPE Pathogens” (J Med Chem, 2015).
Converted amounts (≈) assume the structure as drawn. The source made the active and inactive calls. The calls are words filed in the database; no cut-off is given here.

Legend:
[1] = system: Enterobacter cloacae; experiment: Bactericidal activity against Enterobacter cloacae after 24 hrs; format: functional
[2] = Cytotoxicity against human A549 cells assessed as cell viability recovery up to 125 uM after 48 hrs by MTT assay; format: cell-based; conditions: read-out: Activity
Outline: (§1)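 A549 cells grown in F-12K with L-glutamine, 10% FBS, 1% penicillin-streptomycin, seeded at 1.0 × 10^5 ml−1, allowed to adhere 24 h (37°C, 5% CO2), then exposed to compound in 45% w/v (2-hydroxypropyl)-β-cyclodextrin vehicle for 48 h. MTT 4 h, formazan solubilized in DMSO, absorbance 540 nm. Percent recovery versus vehicle-only; IC50 derived; at least three independent experiments.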

[3] = system: Pseudomonas aeruginosa; experiment: Antimicrobial activity against Pseudomonas aeruginosa isolate 1414 assessed as inhibition of microbial growth in presence of 100 uM efflux pump inhibitor reserpine after 24 hrs; format: functional, organism-based
[4] = system: Enterococcus faecium; experiment: Induction of spontaneous mutation in Enterococcus faecium at 2 to 10 MIC; format: functional, organism-based
[5] = Selectivity index, ratio of IC50 for human A549 cells to MIC for Enterobacter cloacae
[6] = system: Enterobacter cloacae; experiment: Ratio of MIC for Enterobacter cloacae measured after 8 cycle passage to MIC for wild type Enterobacter cloacae; format: functional
[7] = system: Acinetobacter baumannii; experiment: Induction of spontaneous mutation in Acinetobacter baumannii at 2 to 10 MIC; format: functional, organism-based
[8] = Selectivity index, ratio of IC50 for human A549 cells to MIC for Enterococcus faecium
[9] = Induction of hemolysis in human RBC at 10 uM incubated for 15 mins; format: cell-based, Erythrocyte; conditions: red blood cells, read-out: Activity
Outline: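 Human RBCs from whole blood, resuspended 20% v/v in HA buffer (NaCl, CaCl2), compound 10 μM, 15 min at 37°C. Centrifuged 5,500 g for 1 min, supernatant OD543 read. Percent hemolysis against DMF vehicle (0%) and 1.0% Triton X-100 (100%); triplicate.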

[10] = system: Klebsiella pneumoniae; experiment: Antimicrobial activity against Klebsiella pneumoniae assessed as inhibition of microbial growth at 45 uM after 24 hrs; format: functional, organism-based
Outline: (§2)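 Broth microdilution single-concentration read: overnight cultures diluted 1:1000, compound in DMF (≤2.0%) added, 37°C for 24 h, growth inhibition scored visually by lack of turbidity; triplicate. Gram-positives grown in TSB, Gram-negatives in LB.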

[11] = system: Enterobacter cloacae; experiment: Antibiofilm activity against Enterobacter cloacae incubated for 24 hrs followed by biofilm resuspension in PBS and measured after 24 hrs; format: functional
Outline: (§3)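 Biofilms grown 24 h in 96-well plates from overnight cultures standardized to OD600 0.5 in fresh medium (human serum only for S. aureus; TSB for Gram-positives, LB for Gram-negatives). Medium then replaced with fresh medium containing a concentration range above and below MIC, 37°C overnight. After 24 h biofilm resuspended in PBS, serially diluted, plated in duplicate, CFU counted after 24 h at 37°C. Activity relative to untreated; three technical replicates; MBEC50 reported.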

[12] = system: Staphylococcus aureus; experiment: Bactericidal activity against methicillin-resistant Staphylococcus aureus at MIC measured after drug wash out after 120 mins by time kill assay; format: functional
Outline: (§4)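 MRSA from stationary phase was regrown 3 h in TSB and seeded at OD600 0.5. […] After 120 min, cells were centrifuged and washed, serially diluted and plated for CFU. Percent recovery is relative to no-drug controls.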

[13] = system: Acinetobacter baumannii; experiment: Antimicrobial activity against Acinetobacter baumannii assessed as inhibition of microbial growth after 24 hrs; format: functional
Outline: (§5)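 Broth microdilution against multidrug-resistant clinical ESKAPE isolates. Overnight cultures (TSB for Gram-positives, LB for Gram-negatives) diluted 1:1000 in fresh medium, compound in DMF (≤2.0% DMF) added at decreasing concentrations, 37°C.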

[14] = system: Staphylococcus aureus; experiment: Antimicrobial activity against Staphylococcus aureus assessed as inhibition of microbial growth at 45 uM after 24 hrs; format: functional, organism-based; outline: as §2
[15] = system: Acinetobacter baumannii; experiment: Ratio of MIC for Acinetobacter baumannii measured after 8 cycle passage to MIC for wild type Acinetobacter baumannii; format: functional
[16] = system: Staphylococcus aureus; experiment: Bactericidal activity against methicillin-resistant Staphylococcus aureus assessed as cell survival recovery at MIC measured after drug wash out after 120 mins by time kill assay; format: functional; outline: as §4
[17] = system: Pseudomonas aeruginosa; experiment: Induction of spontaneous mutation in Pseudomonas aeruginosa at 2 to 10 MIC; format: functional, organism-based; conditions: 2 to 10 x MIC
[18] = system: Staphylococcus aureus; experiment: Induction of spontaneous mutation in Staphylococcus aureus at 2 to 10 MIC; format: functional, organism-based
[19] = system: Enterococcus faecium; experiment: Antibiofilm activity against Enterococcus faecium incubated for 24 hrs followed by biofilm resuspension in PBS and measured after 24 hrs; format: functional; outline: as §3
[20] = system: Staphylococcus aureus; experiment: Antimicrobial activity against Staphylococcus aureus assessed as inhibition of microbial growth after 24 hrs; format: functional; outline: as §5
[21] = system: Enterobacter cloacae; experiment: Antimicrobial activity against Enterobacter cloacae assessed as inhibition of microbial growth at 45 uM after 24 hrs; format: functional, organism-based; outline: as §2
[22] = system: Pseudomonas aeruginosa; experiment: Antimicrobial activity against Pseudomonas aeruginosa assessed as inhibition of microbial growth at 45 uM after 24 hrs; format: functional, organism-based; outline: as §2
[23] = system: Enterococcus faecium; experiment: Antimicrobial activity against Enterococcus faecium assessed as inhibition of microbial growth at 45 uM after 24 hrs; format: functional, organism-based; outline: as §2
[24] = system: Pseudomonas aeruginosa; experiment: Antimicrobial activity against Pseudomonas aeruginosa assessed as inhibition of microbial growth after 24 hrs; format: functional; outline: as §5
[25] = Selectivity index, ratio of IC50 for human A549 cells to MIC for Klebsiella pneumoniae
[26] = Selectivity index, ratio of IC50 for human A549 cells to MIC for Staphylococcus aureus
[27] = Selectivity index, ratio of IC50 for human A549 cells to MIC for Pseudomonas aeruginosa
[28] = system: Klebsiella pneumoniae; experiment: Induction of spontaneous mutation in Klebsiella pneumoniae at 2 to 10 MIC; format: functional, organism-based
[29] = system: Enterococcus faecium; experiment: Antimicrobial activity against Enterococcus faecium assessed as inhibition of microbial growth after 24 hrs; format: functional; outline: as §5
[30] = system: Staphylococcus aureus; experiment: Ratio of MIC for Staphylococcus aureus measured after 8 cycle passage to MIC for wild type Staphylococcus aureus; format: functional
[31] = system: Pseudomonas aeruginosa; experiment: Antibiofilm activity against Pseudomonas aeruginosa incubated for 24 hrs followed by biofilm resuspension in PBS and measured after 24 hrs; format: functional; outline: as §3
[32] = Cytotoxicity against human A549 cells assessed as cell viability recovery at 225 uM after 48 hrs by MTT assay; format: cell-based; conditions: read-out: Activity; outline: as §1
[33] = system: Pseudomonas aeruginosa; experiment: Bactericidal activity against Pseudomonas aeruginosa after 24 hrs; format: functional
[34] = system: Acinetobacter baumannii; experiment: Bactericidal activity against Acinetobacter baumannii after 24 hrs; format: functional
[35] = system: Enterococcus faecium; experiment: Bactericidal activity against Enterococcus faecium after 24 hrs; format: functional
[36] = system: Klebsiella pneumoniae; experiment: Bactericidal activity against Klebsiella pneumoniae after 24 hrs; format: functional
[37] = system: Staphylococcus aureus; experiment: Antibiofilm activity against Staphylococcus aureus incubated for 24 hrs followed by biofilm resuspension in PBS and measured after 24 hrs; format: functional; outline: as §3
[38] = system: Acinetobacter baumannii; experiment: Antibiofilm activity against Acinetobacter baumannii incubated for 24 hrs followed by biofilm resuspension in PBS and measured after 24 hrs; format: functional; outline: as §3
[39] = system: Staphylococcus aureus; experiment: Effect on bacterial density of methicillin-resistant Staphylococcus aureus at MIC measured over 2 hrs period by time kill assay; format: functional, organism-based
[40] = system: A549; experiment: Cytotoxicity against human A549 cells after 48 hrs by MTT assay; format: cell-based; conditions: A549, 48 h; outline: as §1
[41] = Selectivity index, ratio of IC50 for human A549 cells to MIC for Acinetobacter baumannii
[42] = system: Klebsiella pneumoniae; experiment: Antibiofilm activity against Klebsiella pneumoniae incubated for 24 hrs followed by biofilm resuspension in PBS and measured after 24 hrs; format: functional; outline: as §3
[43] = system: Staphylococcus aureus; experiment: Bactericidal activity against Staphylococcus aureus after 24 hrs; format: functional
[44] = system: Enterobacter cloacae; experiment: Induction of spontaneous mutation in Enterobacter cloacae at 2 to 10 MIC; format: functional, organism-based
[45] = system: Enterobacter cloacae; experiment: Antimicrobial activity against Enterobacter cloacae assessed as inhibition of microbial growth after 24 hrs; format: functional; outline: as §5
[46] = system: Acinetobacter baumannii; experiment: Antimicrobial activity against Acinetobacter baumannii assessed as inhibition of microbial growth at 45 uM after 24 hrs; format: functional, organism-based; outline: as §2
[47] = system: Klebsiella pneumoniae; experiment: Antimicrobial activity against Klebsiella pneumoniae assessed as inhibition of microbial growth after 24 hrs; format: functional; outline: as §5
[48] = system: Klebsiella pneumoniae; experiment: Ratio of MIC for Klebsiella pneumoniae measured after 8 cycle passage to MIC for wild type Klebsiella pneumoniae; format: functional
[49] = system: Staphylococcus aureus; experiment: Antimicrobial activity against Staphylococcus aureus USA300 strain FPR3757 infected in mouse model of lethal peritonitis assessed as mouse survival at 2 uM, im dosed 1 hr post infection and measured after 5 days post infection; format: functional, organism-based
Outline: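 Mice, six per group, infected i.p. with 1 × 10^8 CFU ml−1 S. aureus USA300 FPR3757 in PBS with 5% mucin. Compound given i.m. at 2 μM 1 h later; vehicle 45% w/v (2-hydroxypropyl)-β-cyclodextrin in water i.v.; vancomycin i.v. as control. Monitored twice daily for 5 days, pre-moribund animals euthanized. Survival compared by log-rank test.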

Q: For CCCCCCCN1C(=N)N(CCCC[C@H]2CNC(=N)N2CCC23C[C@H]4C[C@@H](C2)C[C@@H](C3)C4)C[C@@H]1CCCC, which MBC90 [1] is on record?
A: 2.7 µM (≈ 1.46 µg/mL)

Q: What about the viability at 48 h [2] of the same compound?
A: 53%

Q: And the “growth inhibition (GI)” value [3]?
A: Active

Q: What about the Activity [4] of the same compound?
A: inactive

Q: And the “Selectivity Index” value [5]?
A: 88

Q: What about the Ratio [6] of the same compound?
A: <=8

Q: And the Activity [7]?
A: inactive

Q: And the “Selectivity Index” value [8]?
A: 88

Q: What about the hemolysis at 0.25 h, 10 µM [9] of the same compound?
A: 0.34%

Q: And the “growth inhibition (GI)” value [10]?
A: Active

Q: And the MBEC50 [11]?
A: 15 µM

Q: What about the “fold change (FC)” value [12] of the same compound?
A: 2.5

Q: And the MIC [13]?
A: 1.7 µM

Q: And the “growth inhibition (GI)” value [14]?
A: Active

Q: And the Ratio [15]?
A: <=8

Q: What about the Survival [16] of the same compound?
A: 0.2%

Q: What about the Activity [17] of the same compound?
A: inactive

Q: What about the Activity [18] of the same compound?
A: inactive

Q: And the MBEC50 [19]?
A: 13 µM

Q: And the MIC [20]?
A: 1.7 µM

Q: What about the “growth inhibition (GI)” value [21] of the same compound?
A: Active

Q: What about the “growth inhibition (GI)” value [22] of the same compound?
A: Active

Q: And the “growth inhibition (GI)” value [23]?
A: Active

Q: And the MIC [24]?
A: 1.7 µM

Q: And the “Selectivity Index” value [25]?
A: 88

Q: And the “Selectivity Index” value [26]?
A: 88

Q: What about the “Selectivity Index” value [27] of the same compound?
A: 88

Q: What about the Activity [28] of the same compound?
A: inactive

Q: What about the MIC [29] of the same compound?
A: 1.7 µM

Q: And the Ratio [30]?
A: 16

Q: And the MBEC50 [31]?
A: 5 µM

Q: And the viability at 48 h, 225 µM [32]?
A: 35%

Q: What about the MBC90 [33] of the same compound?
A: 2.8 µM (≈ 1.51 µg/mL)

Q: And the MBC90 [34]?
A: 4.7 µM (≈ 2.54 µg/mL)

Q: What about the MBC90 [35] of the same compound?
A: 3.6 µM (≈ 1.95 µg/mL)

Q: And the MBC90 [36]?
A: 2.6 µM (≈ 1.41 µg/mL)

Q: And the MBEC50 [37]?
A: 6.4 µM

Q: And the MBEC50 [38]?
A: 24 µM

Q: And the Activity [39]?
A: inactive

Q: What about the IC50 [40] of the same compound?
A: 146 µM

Q: What about the “Selectivity Index” value [41] of the same compound?
A: 88

Q: What about the MBEC50 [42] of the same compound?
A: 8.6 µM

Q: And the MBC90 [43]?
A: 2.9 µM (≈ 1.57 µg/mL)

Q: And the Activity [44]?
A: inactive

Q: What about the MIC [45] of the same compound?
A: 1.7 µM

Q: What about the “growth inhibition (GI)” value [46] of the same compound?
A: Active

Q: And the MIC [47]?
A: 1.7 µM

Q: What about the Ratio [48] of the same compound?
A: <=8

Q: What about the Activity [49] of the same compound?
A: Active
